# Test results taken from ChEMBL document CHEMBL2380254, “Optimization of tocotrienols as antiproliferative and antimigratory leads” (Eur J Med Chem, 2013).
# Experiments:
# Format in all cases: functional
# A549 = assay: Growth inhibition of human A549/ATCC cells assessed as cell growth at 10 uM after 48 hrs by sulforhodamine B assay; conditions: A549, 48 h, read-out: Activity
# Procedure, shortened: (§1)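 NCI-60 single-dose screen at 10 µM: cells in RPMI 1640 with 5% FBS, preincubated 24 h, then exposed 48 h at 37 °C. TCA fixation (16% final for suspension cells), SRB staining, absorbance 515 nm. Percent growth relative to time-zero and untreated control plates; negative values indicate cell kill.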
# Malme-3M = assay: Growth inhibition of human MALME-3M cells assessed as cell growth at 10 uM after 48 hrs by sulforhodamine B assay; conditions: read-out: Activity
# Procedure, shortened: (§2)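 Single-dose NCI-60 screen: adherent cells in RPMI 1640 with 5% FBS were exposed to 10 µM for 48 h at 37 °C after a 24 h preincubation. They were fixed in situ with cold TCA (10% final), stained with 0.4% SRB in 1% acetic acid, solubilized in 10 mM Tris base, and read at 515 nm. Percent growth was taken relative to time-zero and control plates.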
# BT-549 = assay: Growth inhibition of human BT549 cells assessed as cell growth at 10 uM after 48 hrs by sulforhodamine B assay; conditions: BT-549, 48 h, read-out: Activity; procedure, shortened: as §1
# SK-OV-3 = assay: Growth inhibition of human SKOV3 cells assessed as cell growth at 10 uM after 48 hrs by sulforhodamine B assay; conditions: SK-OV-3, 48 h, read-out: Activity
# Procedure, shortened: (§3)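 Single-dose NCI-60 test at 10 µM. Cells were grown in RPMI 1640 with 5% FBS and 2 mM L-glutamine, preincubated 24 h, with T0 plates TCA-fixed. Exposure was 48 h at 37 °C, 5% CO2. Cells were fixed with cold TCA (final 10%, 4 °C, 60 min), stained with SRB and read at 515 nm. Percent growth was taken relative to T0 and untreated control; negative values denote cell kill.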
# [1] = Growth inhibition of human EKVX cells assessed as cell growth at 10 uM after 48 hrs by sulforhodamine B assay; conditions: read-out: Activity; procedure, shortened: as §1
# KM12 = assay: Growth inhibition of human KM12 cells assessed as cell growth at 10 uM after 48 hrs by sulforhodamine B assay; conditions: KM12, 48 h, read-out: Activity; procedure, shortened: as §1
# UACC-257 = assay: Growth inhibition of human UACC257 cells assessed as cell growth at 10 uM after 48 hrs by sulforhodamine B assay; conditions: UACC-257, 48 h, read-out: Activity; procedure, shortened: as §3
# COLO 205 = assay: Growth inhibition of human COLO205 cells assessed as cell growth at 10 uM after 48 hrs by sulforhodamine B assay; conditions: COLO 205, 48 h, read-out: Activity; procedure, shortened: as §1
# SF-268 = assay: Growth inhibition of human SF268 cells assessed as cell growth at 10 uM after 48 hrs by sulforhodamine B assay; conditions: SF-268, 48 h, read-out: Activity; procedure, shortened: as §2
# 786-0 = assay: Growth inhibition of human 786-0 cells assessed as cell growth at 10 uM after 48 hrs by sulforhodamine B assay; conditions: 786-0, 48 h, read-out: Activity; procedure, shortened: as §1
# IGROV-1 = assay: Growth inhibition of human IGROV1 cells assessed as cell growth at 10 uM after 48 hrs by sulforhodamine B assay; conditions: IGROV-1, 48 h, read-out: Activity; procedure, shortened: as §1
Compound,growth at 10 µM (A549),growth at 10 µM (Malme-3M),growth at 10 µM (BT-549),growth at 10 µM (SK-OV-3),growth at 10 µM [1],growth at 10 µM (KM12),growth at 10 µM (UACC-257),growth at 10 µM (COLO 205),growth at 10 µM (SF-268),growth at 10 µM (786-0),growth at 10 µM (IGROV-1)
COc1ccc(CCNCc2c(O)c(C)c(C)c3c2CC[C@@](C)(CC/C=C(\C)CC/C=C(\C)CCC=C(C)C)O3)cc1OC,91.8%,120%,118%,105%,99.3%,60.1%,107%,5.95%,98%,78.1%,71.5%
CC(C)=CCC/C(C)=C/CC/C(C)=C/CC[C@]1(C)CCc2c3c(cc(C)c2O1)OCN(CCCCCCCCCCO)C3,59.9%,101%,102%,,87.1%,87.2%,81.4%,79.3%,97.7%,85.3%,80.1%
COc1ccc(CCN2COc3c(C)c(C)c4c(c3C2)CC[C@@](C)(CC/C=C(\C)CC/C=C(\C)CCC=C(C)C)O4)cc1OC,98.9%,93.6%,115%,95.3%,94.1%,96.4%,105%,86.7%,94.8%,94.9%,87.4%
CC(C)=CCC/C(C)=C/CC/C(C)=C/CC[C@]1(C)CCc2c(CNCCc3ccc(O)cc3)c(O)c(C)c(C)c2O1,94.2%,110%,105%,102%,99.8%,89.6%,102%,106%,96.9%,78.2%,78.5%
CC(C)=CCC/C(C)=C/CC/C(C)=C/CC[C@]1(C)CCc2c3c(c(C)c(C)c2O1)OCN(CCc1ccc(O)cc1)C3,92.8%,114%,113%,105%,93.9%,65.6%,93.6%,52.1%,83.7%,77.3%,67.7%
CC(C)=CCC/C(C)=C/CC/C(C)=C/CC[C@]1(C)CCc2c3c(c(C)c(C)c2O1)OCN(CCCCCCCCCCO)C3,74.9%,105%,108%,,102%,89.1%,102%,100%,94.2%,99.2%,102%
CC(C)=CCC/C(C)=C/CC/C(C)=C/CC[C@]1(C)CCc2c3c(cc(C)c2O1)OCN(CCCCCCCCCCCCO)C3,47.6%,106%,114%,,77.6%,61.1%,64.3%,71.2%,98.7%,97%,72.5%
CC(C)=CCC/C(C)=C/CC/C(C)=C/CC[C@]1(C)CCc2c3c(c(C)c(C)c2O1)OCN(CCCCCCCCCCCCO)C3,86.5%,101%,127%,,105%,90.4%,104%,97.5%,116%,110%,102%
CC(C)=CCC/C(C)=C/CC/C(C)=C/CC[C@]1(C)CCc2cc(O)c(C)c(C)c2O1 [GAMMA-TOCOTRIENOL],105%,92.5%,141%,,110%,107%,123%,94.4%,108%,114%,96.3%
